In experiment [1] the test system is A549. The experiment in a line: Concentration that gives 50% growth inhibition (topotecan alone/ (topotecan + 0.4 uM of compound)) in A549 cells. The class given is functional, Homo sapiens. A digest of the protocol: (§1)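 A549 cells exposed to temozolomide (TM) or topotecan (TP), each with or without 0.4 μM PARP inhibitor. […] PF50 = GI50 of cytotoxic agent alone ÷ GI50 with inhibitor. Values are the average of two independent experiments.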

Experiment [2] concerns A549. The experiment in a line: Concentration that gives 50% growth inhibition in A549 cells, activity expressed as PF50 (TM). The class given is functional, Homo sapiens. A digest of the protocol: as §1
For experiment [3], the target named is T1, Poly [ADP-ribose] polymerase 1 (Homo sapiens, UniProt P09874). In words: Inhibitory activity against human full length Poly (ADP-ribose) polymerase 1.
T1 sequence (P09874 whole entry): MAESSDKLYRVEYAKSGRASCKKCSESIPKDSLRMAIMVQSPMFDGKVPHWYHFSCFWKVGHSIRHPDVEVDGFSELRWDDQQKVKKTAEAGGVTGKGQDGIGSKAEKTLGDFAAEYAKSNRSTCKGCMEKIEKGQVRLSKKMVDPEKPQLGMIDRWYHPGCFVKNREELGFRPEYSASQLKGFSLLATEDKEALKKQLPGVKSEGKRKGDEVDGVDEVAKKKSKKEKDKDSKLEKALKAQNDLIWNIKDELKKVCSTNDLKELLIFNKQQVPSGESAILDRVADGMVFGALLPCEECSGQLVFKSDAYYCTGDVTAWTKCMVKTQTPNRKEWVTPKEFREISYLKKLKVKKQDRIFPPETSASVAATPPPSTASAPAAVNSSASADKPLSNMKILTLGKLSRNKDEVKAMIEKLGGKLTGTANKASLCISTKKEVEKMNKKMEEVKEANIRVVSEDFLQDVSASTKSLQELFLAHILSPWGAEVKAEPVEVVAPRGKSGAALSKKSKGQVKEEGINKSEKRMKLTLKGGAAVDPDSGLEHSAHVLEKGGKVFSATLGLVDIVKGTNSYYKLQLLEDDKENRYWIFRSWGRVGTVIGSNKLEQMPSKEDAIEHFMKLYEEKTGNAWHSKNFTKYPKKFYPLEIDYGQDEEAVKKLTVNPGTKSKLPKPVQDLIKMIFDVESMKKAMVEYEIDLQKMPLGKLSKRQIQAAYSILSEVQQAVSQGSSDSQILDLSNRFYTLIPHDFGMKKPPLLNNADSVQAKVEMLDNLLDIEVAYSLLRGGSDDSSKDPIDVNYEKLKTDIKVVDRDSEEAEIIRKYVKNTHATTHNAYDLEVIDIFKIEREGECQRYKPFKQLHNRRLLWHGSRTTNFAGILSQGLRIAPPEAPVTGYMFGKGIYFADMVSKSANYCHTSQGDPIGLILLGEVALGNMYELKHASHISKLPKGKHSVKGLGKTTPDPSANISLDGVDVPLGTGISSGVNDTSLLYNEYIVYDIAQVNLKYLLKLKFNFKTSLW
Experiment [4] concerns the target T1, Poly [ADP-ribose] polymerase 1. In words: Inhibitory activity against human full length Poly (ADP-ribose) polymerase 1 at 100 uM. A digest of the protocol:
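Human full-length PARP-1 enzyme assay. Tested at a single concentration of 100 μM, reported as percent inhibition instead of a Ki value.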

The subject of experiment [5] is A549. The experiment in a line: Enhancement factor of 200 uM temozolomide by 0.4 uM PARP inhibitor in A549 cells.
Experiment [6] concerns A549. The experiment in a line: Concentration that gives 50% growth inhibition (temozolomide alone/ (temozolomide + 0.4 uM of compound)) in A549 cells. The class given is functional, Homo sapiens. A digest of the protocol:
as §1

Experiment [7] deals with LoVo. In words: Potentiation of temozolomide in LoVo cells by 0.40 uM compound (TM). Format: functional, Homo sapiens.
For experiment [8], the system named is LoVo. In words: Potentiation of topotecan in LoVo cells, by 0.40 uM compound (TP). Format: functional, Homo sapiens.
Experiment [9] deals with LoVo. The experiment in a line: Concentration that gives 50% growth inhibition in LoVo cells, activity expressed as GI50. Conditions: Homo sapiens. Format: functional.
Experiment [10] deals with A549. The experiment in a line: Concentration that gives 50% growth inhibition in A549 cells, activity expressed as PF50 (TP) at 0.006 uM. Format: functional, Homo sapiens. In short, it runs like this:
(§2)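 A549 cells given topotecan alone or together with the PARP inhibitor at the listed concentration. PF50 (TP) = GI50 of topotecan alone ÷ GI50 of topotecan with inhibitor.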

Experiment [11] has as its system A549. The experiment in a line: Concentration that gives 50% growth inhibition in A549 cells, activity expressed as PF50 (TP) at 0.03 uM. The class given is functional, Homo sapiens. A digest of the protocol: as §2
The test system of experiment [12] is A549. The experiment in a line: Percent ADP-ribose polymer formation in presence of MNNG (25 uM) at 0..006 uM compound concentration in A549 cells. Format: functional, Homo sapiens. In short, it runs like this: (§3)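 A549 cells treated with vehicle, with 25 μM MNNG, or with 25 μM MNNG plus inhibitor at 0.006–11 μM. ADP-ribose polymer quantified by HPLC and expressed as % of the polymer formed with 25 μM MNNG alone.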

The test system of experiment [13] is A549. In words: Percent ADP-ribose polymer formation in presence of MNNG (25 uM) at 0..03 uM compound concentration in A549 cells. Format: functional, Homo sapiens. A digest of the protocol: as §3
Experiment [14] relates to A549. In words: Percent ADP-ribose polymer formation in presence of MNNG (25 uM) at 0..15 uM compound concentration in A549 cells. The class given is functional, Homo sapiens. A digest of the protocol:
as §3

Experiment [15] concerns A549. The experiment in a line: Effect on NAD+ depletion (% remaining versus vehicle control) in presence of MNNG (25 uM) at 11 uM compound concentration in A549 cells. Format: functional, Homo sapiens. In short, it runs like this:
(§4)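 A549 cells treated with vehicle, with 25 μM MNNG (subtoxic DNA alkylation), or with 25 μM MNNG plus inhibitor at 0.006–11 μM. Cellular NAD+ measured by an enzyme recycling method and expressed as % remaining relative to vehicle-treated cells without DNA damage.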

For experiment [16], the system named is A549. In words: Concentration that gives 50% growth inhibition in A549 cells, activity expressed as PF50 (TP) at 0.15 uM. The class given is functional, Homo sapiens. In short, it runs like this:
as §2

The test system of experiment [17] is A549. In words: Concentration that gives 50% growth inhibition in A549 cells, activity expressed as PF50 (TP) at 0.4 uM. The class given is functional, Homo sapiens. A digest of the protocol:
as §2

In experiment [18] the test system is A549. The experiment in a line: Effect on NAD+ depletion (% remaining versus vehicle control) in presence of MNNG (25 uM) at 0.006 uM compound concentration in A549 cells. Format: functional, Homo sapiens. A digest of the protocol:
as §4

Experiment [19] relates to A549. The experiment in a line: Effect on NAD+ depletion (% remaining versus vehicle control) in presence of MNNG (25 uM) at 0.03 uM compound concentration in A549 cells. The class given is functional, Homo sapiens. A digest of the protocol: as §4
Experiment [20] concerns A549. The experiment in a line: Effect on NAD+ depletion (% remaining versus vehicle control) in presence of MNNG (25 uM) at 0.15 uM compound concentration in A549 cells. The class given is functional, Homo sapiens. A digest of the protocol:
as §4

Experiment [21] has as its system A549. In words: Effect on NAD+ depletion (% remaining versus vehicle control) in presence of MNNG (25 uM) at 0.4 uM compound concentration in A549 cells. Format: functional, Homo sapiens. In short, it runs like this:
as §4

The subject of experiment [22] is A549. The experiment in a line: Percent ADP-ribose polymer formation in presence of MNNG (25 uM) at 0..4 uM compound concentration in A549 cells. Format: functional, Homo sapiens. A digest of the protocol: as §3
Experiment [23] relates to A549. In words: Percent ADP-ribose polymer formation in presence of MNNG (25 uM) at 11 uM compound concentration in A549 cells. The class given is functional, Homo sapiens. In short, it runs like this: as §3
The test system of experiment [24] is LoVo. The experiment in a line: Potentiation of topotecan in LoVo cells by 0.40 uM compound (TP). Format: functional, Homo sapiens.

The structures appear in SMILES notation.

For `O=C1NCCn2c(-c3ccccc3Cl)nc3cccc1c32`, the PF50 in the experiment on A549 [1] turned out to be 1.3.

Take `Cc1nc2cccc3c2n1CCNC3=O`: the figures for the PF50 with A549 [2] and in the experiment with A549 [1] were 1.1 and 1.2, respectively. In experiment [3], this compound registered a Ki of 45 nM.

In the case of `CN1CCn2c(-c3cccc4ccccc34)nc3cccc(c32)C1=O`, the inhibition in experiment [4] was determined as 40%. The EF200 in the experiment on A549 [5] amounted to 1.1.

In the case of `O=C1NCCn2c(-c3cccc(CO)c3)nc3cccc1c32`, in the experiment on A549 [5], the EF200 is given as 1.2.

`O=C1NCCn2c(-c3ccc(CO)cc3)nc3cccc1c32`: the EF200 in the experiment on A549 [5] is reported as 1.5.

With `CN(C)Cc1cccc(-c2nc3cccc4c3n2CCNC4=O)c1`, the PF50 was 1.4 in the experiment with A549 [6], 1.8 with A549 [1], 2 with LoVo [7] and 1.5 in the experiment on LoVo [8]. Besides, the GI50 in the experiment with LoVo [9] was > 50 µM.

As to `O=C1NCCn2c(-c3ccc(Cl)cc3)nc3cccc1c32`, the PF50 in the experiment with A549 [6] stood at 1.5; in the experiment with A549 [1], 2; in the experiment on LoVo [7] it was 2.1; with LoVo [8] it was 1.5. Halving of growth in the experiment on LoVo [9] (GI50) required 7.9 µM.

With `CN(C)Cc1ccc(-c2nc3cccc4c3n2CCNC4=O)cc1`, the PF50 in the experiment on A549 [10] worked out at 1.6; in the experiment on A549 [11], 1.9; in the experiment on A549 [16], 2.1; with A549 [17] it was 2.3; in the experiment on A549 [6], 2.2; in the experiment on A549 [1] it was 2. Also, the figures for the PF50 in the experiment with LoVo [7] and with LoVo [24] were 5.4 and 1.7, respectively. The Formation with A549 [12] is given as 85%; in the experiment with A549 [13] it was 38%; in the experiment on A549 [14], 20%; with A549 [22], 13%; with A549 [23], 5.5%. The Remaining is on record as 99% with A549 [15]; 65% in the experiment on A549 [18]; 75% in the experiment with A549 [19]; 85% with A549 [20]; 88% in the experiment on A549 [21]. Also, in the experiment with LoVo [9], it took 11.2 µM to inhibit growth by half (GI50).

Take `O=C1NCCn2c(-c3ccccc3)nc3cccc1c32`: the PF50 in the experiment with A549 [1] turned out to be 1.5.

In the case of `O=C1NCCn2c(-c3cccc(C(F)(F)F)c3)nc3cccc1c32`, the PF50 with A549 [1] was determined as 1.7.

On to `O=C1NCCn2c(-c3cccc4ccccc34)nc3cccc1c32`, for which the PF50 with A549 [1] is 1.4.
